This passage reports IC50, HC50 and Activity results from ChEMBL document CHEMBL4613213, “Anibamine and Its Analogues: Potent Antiplasmodial Agents from Aniba citrifolia” (J Nat Prod, 2020).

Molecules are shown by their SMILES. The source made the active and inactive calls. The rule behind the calls is not given here. Where only a bound is given, the exact number is not on record here.

Series [1] concerns Plasmodium falciparum. Description: Antiplasmodial activity against Plasmodium falciparum Dd2 assessed as reduction in parasite growth after 72 hrs by SYBR Green 1 staining based assay. The series is classed as functional, organism-based. A digest of the protocol: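 Dd2 cultures started at ring stage, 1% hematocrit and 1% parasitemia. Grown 72 h at 37 °C in 5% CO2/5% O2/90% N2 across increasing drug concentrations. Viability read by SYBR Green I DNA quantitation in lysis buffer. IC50 from nonlinear regression; mean of three independent determinations, each in triplicate, ± SEM.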

Another series deals with A2780. Kind of series: Cytotoxicity against human A2780 cells assessed as reduction in cell viability after 2 days by AlamarBlue assay. The series is classed as ADME, cell-based. The settings on record: A2780, 48 h.
A short description of series [2]: Hemolytic activity in human RBC. The series is classed as cell-based, Erythrocyte. Particulars: human red blood cells (erythrocytes).
Series [3] deals with Plasmodium falciparum. Description: Antiplasmodial activity against Plasmodium falciparum Dd2 schizonts form infected in erythrocytes assessed as reduction in parasite growth at 0.5 uM after 6 hrs by Giemsa staining based light microscopic method. The series is classed as functional, organism-based. A digest of the protocol: (§1)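 Compound added at schizont stage (40–42 post-invasion). Morphology assessed on Giemsa-stained thin blood smears at 6, 24 and 48 h of treatment and compared with untreated controls. Two or more independent experiments.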

Series [4] relates to Plasmodium falciparum. Kind of series: Antiplasmodial activity against Plasmodium falciparum Dd2 schizonts form infected in erythrocytes assessed as reduction in reinvasion at 0.5 uM after 6 hrs by Giemsa staining based light microscopic method. The series is classed as functional, organism-based. A digest of the protocol:
as §1

In series [5] the test system is Plasmodium falciparum. Description: Antiplasmodial activity against Plasmodium falciparum Dd2 schizonts form infected in erythrocytes assessed as reduction in ring stage formation at 0.5 uM after 6 hrs by Giemsa staining based light microscopic method. The series is classed as functional, organism-based. A digest of the protocol:
as §1

Series [6] deals with Plasmodium falciparum. Kind of series: Antiplasmodial activity against Plasmodium falciparum Dd2 schizonts form infected in erythrocytes assessed as reduction in trophozoites formation at 0.5 uM after 48 hrs by Giemsa staining based light microscopic method. The series is classed as functional, organism-based. Put shortly: as §1
Series [7] concerns Plasmodium falciparum. Description: Antiplasmodial activity against Plasmodium falciparum Dd2 schizonts form infected in erythrocytes assessed as morphological defects at 0.5 uM after 48 hrs by Giemsa staining based light microscopic method. The series is classed as functional, organism-based. A digest of the protocol: as §1
Series [8] relates to Plasmodium falciparum. Description: Antiplasmodial activity against Plasmodium falciparum Dd2 schizonts form infected in erythrocytes assessed as reduction in parasite growth at 1 uM after 6 hrs by Giemsa staining based light microscopic method. The series is classed as functional, organism-based. A digest of the protocol: as §1
In series [9] the test system is Plasmodium falciparum. Description: Antiplasmodial activity against Plasmodium falciparum Dd2 schizonts form infected in erythrocytes assessed as reduction in reinvasion at 1 uM after 6 hrs by Giemsa staining based light microscopic method. The series is classed as functional, organism-based. Put shortly:
as §1

Series [10] deals with Plasmodium falciparum. Description: Antiplasmodial activity against Plasmodium falciparum Dd2 schizonts form infected in erythrocytes assessed as reduction in ring stage formation at 1 uM after 6 hrs by Giemsa staining based light microscopic method. The series is classed as functional, organism-based. A digest of the protocol:
as §1

The subject of series [11] is Plasmodium falciparum. Description: Antiplasmodial activity against Plasmodium falciparum Dd2 schizonts form infected in erythrocytes assessed as reduction in trophozoites formation at 1 uM after 48 hrs by Giemsa staining based light microscopic method. The series is classed as functional, organism-based. Put shortly:
as §1

The test system of series [12] is Plasmodium falciparum. Description: Antiplasmodial activity against Plasmodium falciparum Dd2 schizonts form infected in erythrocytes assessed as morphological defects formation at 1 uM after 48 hrs by Giemsa staining based light microscopic method. The series is classed as functional, organism-based. Put shortly: as §1
Series [13] has as its system Plasmodium falciparum. Description: Antiplasmodial activity against Plasmodium falciparum Dd2 ring stage form infected in erythrocytes assessed as reduction in parasite growth at 0.5 uM after 6 to 72 hrs by Giemsa staining based light microscopic method. The series is classed as functional, organism-based. Put shortly:
(§2)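 Compound added at ring stage (2–4 h post-invasion). Development followed on Giemsa-stained thin blood smears after 6, 24, 48 and 72 h of treatment and compared with untreated controls. Two or more independent experiments.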

In series [14] the test system is Plasmodium falciparum. Description: Antiplasmodial activity against Plasmodium falciparum Dd2 ring stage form infected in erythrocytes assessed as reduction in reinvasion at 0.5 uM after 48 to 72 hrs by Giemsa staining based light microscopic method. The series is classed as functional, organism-based. A digest of the protocol:
as §2

Where [15] appears, read: Plasmodium falciparum, Dd2, 72 h, read-out: IC50.

What is called IC50 is the concentration that gives 50% inhibition. With `CCCCCCCCCCc1c(C)nc(CCCOC)c(CCCCCCCCCC)c1C`, the IC50 in the series on Plasmodium falciparum [1] (setting [15]) is > 20 µM.
On the same count and under the same terms, the same measure for `CCCCCCCC/C=C/c1c(C)nc(CCCOC)c(/C=C/CCCCCCCC)c1C`: > 20 µM.
With `C=CC[C@@]12C=C(OC)C(=O)C=C1O[C@H](c1ccc3c(c1)OCO3)[C@H]2C`, the IC50 was > 30 µM in the series with Plasmodium falciparum [1] (setting [15]) and 10 to 50 µM in the series on A2780.
As for `CCCCCCCC/C=C\c1c(C)nc(C)c(/C=C\CCCCCCCC)c1C`, the IC50 in the series with Plasmodium falciparum [1] (setting [15]) is > 20 µM.
One may read the HC50 as the concentration that lyses half of the red blood cells. Read a high HC50 as weaker haemolysis. Turning to `CCCCCCCCCCc1c(C)c(CCCCCCCCCC)c2[n+](c1C)CCCC2`, the IC50 in the series on Plasmodium falciparum [1] (setting [15]) is 0.058 µM. Moreover, the HC50 in series [2] was > 58 µM. Moreover, the outcome in the series with Plasmodium falciparum [3], in the series with Plasmodium falciparum [4] and in the series with Plasmodium falciparum [5] was inactive. Further, the outcome with Plasmodium falciparum [6] and in the series with Plasmodium falciparum [7] was Active.
As for `CCCCCCCC/C=C/c1c(C)nc(C)c(/C=C/CCCCCCCC)c1C`, the IC50 in the series on Plasmodium falciparum [1] (setting [15]) is > 20 µM.
On to `CCCCCCCC/C=C/c1c(C)c(/C=C/CCCCCCCC)c2[n+](c1C)CCCC2`, for which the IC50 in the series on Plasmodium falciparum [1] (setting [15]) is 0.061 µM. Also, the HC50 in series [2] is > 58 µM. Also, the result in the series with Plasmodium falciparum [8], with Plasmodium falciparum [9] and in the series on Plasmodium falciparum [10] was inactive. Also, the result in the series with Plasmodium falciparum [11] and with Plasmodium falciparum [12] was Active.
On to `CCCCCCCC/C=C\c1c(CCCOC)nc(C)c(/C=C/CCCCCCCC)c1C`, for which the concentration for half-maximal inhibition (IC50) in the series with Plasmodium falciparum [1] (setting [15]) is > 20 µM.
Take `CCCCCCCC/C=C/c1c(C)cc(C)nc1C`: in the series with Plasmodium falciparum [1] (setting [15]), the half-maximal inhibitory concentration (IC50) was > 20 µM.
As to `C=CC[C@@]12C=C(OC)C(=O)[C@@H]([C@H](c3ccc4c(c3)OCO4)[C@H]1C)[C@H]2O`, the IC50 entry in the series on Plasmodium falciparum [1] was “Not Active”; in the series on A2780 it was 10 to 50 µM.
For the compound `C=CC[C@@]12C=C(OC)C(=O)[C@@H]([C@@H](c3ccc4c(c3)OCO4)[C@@H]1C)[C@@H]2O`, the IC50 with Plasmodium falciparum [1] (setting [15]) was > 100 µM; in the series on A2780, 10 to 50 µM.
`CCCCCCCC/C=C\c1c(C)cc(C)nc1CCCOC`: the IC50 with Plasmodium falciparum [1] (setting [15]) stood at 8.8 µM.
Same read-out and setting: the same measure for `COc1cc(C/C=C(\C)CCC=C(C)C)c(O)c(-c2cc3cc(OC)cc(C/C=C(\C)CCC=C(C)C)c3oc2=O)c1`: 18.2 µM.
In the case of `CCCCCCCCCCc1c(C)cc(C)[n+]2c1CCC2`, the IC50 in the series on Plasmodium falciparum [1] (setting [15]) turned out to be 0.06 µM. For the same compound, the result in the series with Plasmodium falciparum [3], in the series with Plasmodium falciparum [4], in the series on Plasmodium falciparum [5], in the series with Plasmodium falciparum [13] and in the series on Plasmodium falciparum [14] was inactive.
Take `CCCCCCCC/C=C\c1c(C)nc(CCCOC)c(/C=C/CCCCCCCC)c1C`: the IC50 with Plasmodium falciparum [1] (setting [15]) was > 20 µM.
With `CCCCCCCC/C=C/c1c(C)cc2[n+](c1C)CCC2`, the IC50 in the series with Plasmodium falciparum [1] (setting [15]) stood at 0.171 µM. For the same compound, the outcome in the series with Plasmodium falciparum [3], in the series with Plasmodium falciparum [4], with Plasmodium falciparum [5], in the series on Plasmodium falciparum [13] and in the series with Plasmodium falciparum [14] was inactive.
Consider `C=CCOc1cc2c(cc1OC)[C@H](C)[C@@H](c1ccc3c(c1)OCO3)O2`, for which the IC50 with Plasmodium falciparum [1] (setting [15]) was 30 µM; in the series on A2780 it was 10 to 50 µM.
In the case of `CCCCCCCC/C=C\c1c(C)cc(CCCOC)nc1C`, the IC50 in the series on Plasmodium falciparum [1] (setting [15]) came to 6.3 µM.
As for `CCCCCCCC/C=C\c1c(C)cc(C)nc1C`, the IC50 with Plasmodium falciparum [1] (setting [15]) was > 20 µM.
`C.C=CC[C@]1(C(=O)OC)CC(=O)C[C@H](c2ccc3c(c2)OCO3)[C@H]1C`: the IC50 in the series on Plasmodium falciparum [1] (setting [15]) is > 100 µM; with A2780, > 10 µM.
